Assay outcomes: PubChem BioAssay, several laboratories
The list is not random: actives were taken first. Their share in the collection is about 2.6%.
T cell modulator = modulators of CD8 T cell-vesicle binding, primary screen, mouse 2C CD8+ T cells, flow cytometry | response (vesicle binding), % at 7 µM | 2C CD8+ T cell-vesicle binding; hits give low values | AID 2052, 2009 | actives 0.068% (n = 330,000);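 active = response, share of CD8 T cells binding vesicles, and their 90th percentile fluorescence all below set limits, cut at about 80% in these data, passing the limit was not always enough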;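 also: values below 100% mean blocked vesicle binding to the CD8+ T cells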
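Read-out – percent CD8+ FL2 mean versus row control · System – murine 2C transgenic CD8+ T lymphocytes · Times – 1.5 h cell–vesicle binding at 37 °C, then 20 min icy labelling · Control set – naked vesicles low, QL9 vesicles with vehicle high · Detection – cytometric PE anti-B7-1 and Alexa647 anti-CD8 signals after 1% paraformaldehyde fixation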
Exocytosis inh = LAMP-1 surface exposure blockers, TALL-104 cells – cell-based, flow cytometry, MLPCN library, primary screen; TALL-104 LAMP-1 surface exposure; cells stimulated with thapsigargin and PMA; actives 0.66% (n = 360,000); AID 651702, 2012; inhibition, % at 10 µM;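 active = inhibition above about 55%, limit read from the data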
EP2 modulator = EP2 receptor modulators, cAMP readout, primary screen, cell-based, HTRF cAMP, PGE2 stimulation. EP2-expressing cells, cAMP HTRF FRET, PGE2 co-stimulation. induction, % at 25 µM. Prostaglandin E2 receptor EP2 subtype (Homo sapiens), P43116. actives 0.83% (n = 260,000);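 active = compounds whose cAMP rise, as percent of the full-agonist control response, exceeds 60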;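 also: rat C6 glioma line stably carrying human EP2 under a CMV promoter; the protocol text gives 20 µM as final concentration; 100% = response of wells given 1 µM PGE2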
Target sequence (P43116 whole entry, looked up): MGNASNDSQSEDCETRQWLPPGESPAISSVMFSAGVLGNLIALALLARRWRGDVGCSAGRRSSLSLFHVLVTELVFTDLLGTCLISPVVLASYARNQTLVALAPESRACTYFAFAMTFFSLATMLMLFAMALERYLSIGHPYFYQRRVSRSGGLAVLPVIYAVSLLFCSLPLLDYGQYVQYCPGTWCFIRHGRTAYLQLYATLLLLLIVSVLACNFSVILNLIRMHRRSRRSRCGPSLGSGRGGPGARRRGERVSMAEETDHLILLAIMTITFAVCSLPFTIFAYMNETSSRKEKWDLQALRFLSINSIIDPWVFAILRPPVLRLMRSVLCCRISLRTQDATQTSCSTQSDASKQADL
MC4R antagonist = MC4R antagonists of cAMP signaling, primary screen, cell-based, TR-FRET, antagonist arm of biased-ligand search. Melanocortin receptor 4 (Homo sapiens), P32245. actives 0.48% (n = 360,000). AID 540295, 2011. MC4R-expressing cells, MTII-stimulated cAMP, LANCE TR-FRET. inhibition, % at 6.5 µM;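 active = inhibition above its plate's cutoff, the mean of tested wells on that plate plus 3 SD, cut at about 29% in these data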;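 also: 0% = Melanotan II alone and 100% = Melanotan II plus saturating MCL0020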
Target sequence (P32245 whole entry, looked up): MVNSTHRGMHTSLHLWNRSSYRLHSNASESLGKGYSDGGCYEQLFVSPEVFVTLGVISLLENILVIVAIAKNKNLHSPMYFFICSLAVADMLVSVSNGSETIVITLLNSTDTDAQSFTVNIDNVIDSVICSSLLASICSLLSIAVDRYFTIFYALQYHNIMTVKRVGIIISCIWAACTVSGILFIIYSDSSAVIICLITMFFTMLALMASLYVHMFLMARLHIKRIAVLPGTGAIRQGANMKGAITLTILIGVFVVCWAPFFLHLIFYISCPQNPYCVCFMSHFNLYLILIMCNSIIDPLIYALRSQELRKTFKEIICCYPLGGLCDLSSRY
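system = U2OS cells with stable human MC4R expression | also added = Melanotan II challenge after compound preincubation | dosing = one concentration, 6.5 µM nominal | incubation = compound 30 min, challenge 1 h, detection 1 h | measured by = TR-FRET with Eu-cAMP and labeled anti-cAMP, 671 nm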
MC4R barr agon = MC4R agonists recruiting beta-arrestin, primary screen, cell-based, luminescence, agonist arm of biased-ligand search; U2OS MC4R beta-arrestin complementation; percent of melanotan II response, DMSO zero; activation, % at 8.9 µM; actives 0.98% (n = 360,000);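 active = activation above a per-plate cutoff, the mean activation of sample wells on that plate plus 3 SD, cut at about 8% in these data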
PGE2 EP2 inh = human EP2 receptor antagonists, primary screen, TR-FRET cAMP, C6 glioma cells; C6 glioma cells expressing human EP2; cells stimulated with saturating PGE2; actives 0.52% (n = 260,000); inhibition, % at 25 µM;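 active = percent inhibition above 40 after rounding to a whole number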;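 also: rat C6 glioma host cells with rolipram phosphodiesterase inhibitor present; the protocol text gives 20 µM as final concentration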
U2OS cAMP counter = nonselective cAMP signaling inhibitors, parental cells, counter-screen for MC4R biased antagonist project, cell-based, TR-FRET, U2OS, forskolin, triplicate | shares compounds with MC4R antagonist | LANCE TR-FRET | inhibition, % at 6.5 µM | actives 26% (n = 1,600) | AID 602193, 2012;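 active = mean inhibition over triplicates above the low-control well mean plus 3 SD, set per campaign, cut at about 13% in these data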;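 also: signal is single emission at 671 nm which falls as cellular cAMP rises; 0% = forskolin-stimulated wells and 100% = buffer without forskolin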
MC4R cAMP antag = MC4R cAMP antagonists, retest, confirmation, cell-based, TR-FRET | shares compounds with MC4R antagonist | MC4R-expressing cells, MTII-stimulated cAMP | inhibition, % at 6.5 µM | actives 27% (n = 1,600); in the data active = inhibition above about 29%;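 also: 0% = agonist stimulated wells alone and 100% = agonist stimulated wells plus saturating reference antagonist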
MC4R barr conf = MC4R beta-arrestin agonists, retest, confirmation, cell-based, luminescence, U2OS; AID 602192, 2012; actives 31% (n = 2,400); shares compounds with MC4R barr agon; activation, % at 8.9 µM; U2OS MC4R beta-arrestin recruitment; scaled DMSO 0%, Melanotan II 100%;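 active = mean activation across replicates above the hit cutoff set in the earlier primary screen, cut at about 8% in these data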
MOR DOR agonist = agonists of MOR-DOR heterodimerization, counter-screen for MC4R biased agonist project, cell-based, luminescence | shares compounds with MC4R barr agon | U2OS PathHunter beta-arrestin, beta-gal luminescence; percent of deltorphin B response, DMSO zero | activation, % at 9.2 µM | actives 5.8% (n = 2,400) | AID 602194, 2012;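 active = mean activation across replicates exceeds the hit threshold derived in the earlier primary screen, cut at about 18% in these data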;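 also: 100% = deltorphin B at 0.9 µM final and 0% = DMSO alone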
Exocytosis CP01 = inhibitors of lytic granule exocytosis, confirmation, TALL-104 cells, flow cytometry, Cherry Pick01; shares compounds with Exocytosis inh; LAMP-1 externalization; stimulated with PMA plus thapsigargin; inhibition, % at 10 µM; actives 11% (n = 1,500); AID 651954, 2012; in the data active = inhibition above about 60%;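 also: 0% = stimulated vehicle wells and 100% = unstimulated wells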
An asterisk follows results filed as active; i = inactive; nt = no result shown; ! = not confirmed by another sample.

SMILES	T cell modulator	Exocytosis inh	EP2 modulator	MC4R antagonist	MC4R barr agon	PGE2 EP2 inh	MC4R barr conf	MOR DOR agonist	others
CC1=NOC(=O)/C1=C/c1ccc(-c2ccc(Cl)cc2)o1	794	78*	-45	63*	-3	184*	nt	nt	U2OS cAMP counter=11;MC4R cAMP antag=31*;Exocytosis CP01=101*
CCc1ccc(OCC(=O)NC(NC(=S)Nc2ccccc2OC)C(Cl)(Cl)Cl)cc1 (stereo not drawn)	102	-2	6	38*	4	16	nt	nt	U2OS cAMP counter=1;MC4R cAMP antag=27
CCOC(=O)c1c(C)n(C)c2ccc(O)c(CN3CCC(C)CC3)c12	184	1	-14	6	-1	13	nt	nt
COc1cc(-c2cnc3c(NC=O)cc(-c4cccc(NC(C)=O)c4)cn23)cc(OC)c1OC	nt	18	nt	-65	-2	nt	nt	nt
CC1=CC(=O)C(C(C)=Nc2ccccc2Cl)C(=O)O1 (stereo not drawn)	466	-5	0	-5	-1	4	nt	nt
CC1CCC(C(C)C)C(OC(=O)COC(=O)c2ccc(N)cc2)C1 (stereo not drawn)	145	-2	32	8	1	10	nt	nt
O=C(CCCCCn1c(=S)[nH]c2ccc(N3CCOCC3)cc2c1=O)NCc1ccccc1	258	-2	-8	23	12*	11	7	3
O=C(CSc1nc2cc3ccccc3cc2[nH]1)Nc1ccc(F)cc1	184	1	-36	-7	9.6*	8	2	6
Cc1cc(O)c(C(C)C)cc1C1(c2cc(C(C)C)c(O)cc2C)OC(=O)c2ccccc21	385	88*	4	31*	19*	76*!	8.6*	9	U2OS cAMP counter=6;MC4R cAMP antag=29*
Cc1cc(-c2cnc(C)nc2C2CCCN(CC(=O)NCc3ccc4c(c3)OCO4)C2)on1 (stereo not drawn)	nt	nt	-39	nt	nt	nt	nt	nt
Nc1ncnc2c1ncn2[C@@H]1O[C@H](C(=O)N2CCC(F)(F)CC2)[C@@H](O)[C@H]1O	nt	0	nt	nt	nt	nt	nt	nt
O=C1N(Cc2cccc(Cl)c2)C[C@@H]2C[C@@H](c3cccc4cccnc34)N3CCC[C@@]123	200	7	-4	34*	0	5	nt	nt	U2OS cAMP counter=-1;MC4R cAMP antag=0
COc1ccccc1NC(=O)NNC(=O)c1cc2ccccc2cc1O	468	12	nt	-5	-2	nt	nt	nt
O=C(OCc1ccccc1)c1cnc(Cl)c(Cl)c1	456	0	nt	26	1	nt	nt	nt
O=C(Nc1ccc(O)cc1)c1ccccc1OCc1ccccc1	219	-5	nt	-14	0	nt	nt	nt
CCCCNc1c(-c2cccc(-c3cc(C(C)=O)cs3)c2)nc2ccc(C)cn12	93	-8	nt	50*	19*	nt	24*	7	U2OS cAMP counter=9;MC4R cAMP antag=19
O=C(c1ccc(Cl)cc1)C(CN1CCCC1)c1ccccc1 (stereo not drawn)	200	59*	nt	31*	5	nt	nt	nt	U2OS cAMP counter=4;MC4R cAMP antag=-2;Exocytosis CP01=-9
CCc1nc(N2CCCCC2C)c2oc3ccccc3c2n1 (stereo not drawn)	339	6	48	-11	1	3	nt	nt
CC(C)(C)C(=O)NC(=S)Nc1sc2c(c1C#N)CCCCC2	449	8	-9	-5	17*	9	-3	2
COc1ccc(CCC(C)Nc2ccc(F)cc2)cc1 (stereo not drawn)	702	0	-24	5	2	4	nt	nt
CCc1nnc(NC(=O)c2nc(S(=O)(=O)Cc3ccccc3)ncc2Cl)s1	221	10	nt	30*	-1	nt	nt	nt	U2OS cAMP counter=12;MC4R cAMP antag=9
C=CCn1c(SCC(=O)c2cc(C)n(C)c2C)nnc1-c1ccncc1	170	0	-4	2	0	2	nt	nt
CCn1ncc(CN(Cc2cc(OC)ccc2OC)CC2CCCO2)c1C (stereo not drawn)	nt	nt	-25	nt	nt	4	nt	nt
Cc1nn(Cc2ccc(Cl)cc2)c(C)c1NC(=O)c1cc(C(C)C)on1	403	-9	nt	5	1	nt	nt	nt
Clc1ncnc2c1oc1ccccc12	851	72*	14	39*	-2	2	nt	nt	U2OS cAMP counter=-1;MC4R cAMP antag=6;Exocytosis CP01=-4
SMILES	T cell modulator	Exocytosis inh	EP2 modulator	MC4R antagonist	MC4R barr agon	PGE2 EP2 inh	MC4R barr conf	MOR DOR agonist	others
Cc1ccccc1C(=O)NNC(=O)Cc1ccccc1	553	-5	25	6	-1	-3	nt	nt
COc1ccc(C(C(=O)NC2CCCCC2)N(C(=O)CCCC(=O)Nc2ccccn2)c2ccc3c(c2)OCCO3)cc1 (stereo not drawn)	i	31	-1	33*	1	12	nt	nt	U2OS cAMP counter=-1;MC4R cAMP antag=-14
C(=NC12CN3CN(CN(C3)C1)C2)c1ccc2c(c1)OCO2	209	-2	0	-2	-1	4	nt	nt
COc1ccc(Nc2oc(-c3ccc(OC)cc3)nc2C#N)cc1	562	-6	-29	11	-1	3	nt	nt
O=C(Nc1ccc(-c2nc3ccccc3o2)cc1)c1ccc2c(c1)OCO2	626	-1	1	30*	20*	8	12*	7	U2OS cAMP counter=1;MC4R cAMP antag=-8
CCCCN(CC)C(=O)CSc1nc2ccccc2c(=O)n1CC1COc2ccccc2O1 (stereo not drawn)	504	9	21	6	-1	10	nt	nt
CC1(C)CC(=O)C(C(C#Cc2ccccc2)C2=C(O)CC(C)(C)CC2=O)=C(O)C1	300	-1	-31	9	-1	39	nt	nt
COc1cc(NC(=O)C2=C(N3CCOCC3)/C(=C/c3ccc(Cl)cc3)CC2)cc(OC)c1OC	200	-4	-6	29*	0	9	nt	nt	U2OS cAMP counter=0;MC4R cAMP antag=5
COc1ccccc1C(=O)NNC(=O)CCCN1C(=O)/C(=C/c2cccs2)SC1=S	675	2	-13	0	23*	11	7	4
CC(C)(C)OC(=O)N[C@@H](Cc1ccccc1)c1nnc(SCC(=O)c2ccc(Cl)cc2)o1	254	0	26	-1	35*	4	2	3
